Each block holds one compound with its values, some of them ahead of it. Activity calls are given as the source filed them. No cut-off for these calls is given here.
Key:
[1] = system: Leishmania donovani; test: Antileishmanial activity against Leishmania donovani amastigotes; format: functional, organism-based
[2] = system: Leishmania major; test: Antileishmanial activity against Leishmania major amastigotes; format: functional, organism-based
[3] = system: Trypanosoma cruzi; test: Antitrypanosomal activity against Trypanosoma cruzi MHOM/MX/1994/INC5 epimastigotes assessed as metabolic inhibition at 10 ug/ml after 24 hrs by MTT assay relative to control; format: functional; settings: MHOM/MX/1994/INC5, 24 h
[4] = system: Leishmania mexicana; test: Antileishmanial activity against Leishmania mexicana MNYC-BZ/62/M379 promastigotes assessed as metabolic inhibition at 10 ug/ml after 24 hrs by MTT assay relative to control; format: functional; settings: MNYC-BZ/62/M379, 24 h
Method in brief: (§1)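 Stationary-phase (7-day) metacyclic promastigotes, 5 x 10^5 per well in 100 µL RPMI 1640 with 10% heat-inactivated FBS and penicillin-streptomycin. Compounds from 10 mg/mL DMSO stock, diluted in PBS. Screen at 10 µg/mL in triplicate; actives serially diluted from 20 µg/mL. 27°C, dark, 24 h, then MTT 24 h. SDS/HCl solubilization, A570 vs blank. IC50 by Probit. Amphotericin B reference.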

[5] = Cytotoxicity against mouse J774.A1 cells assessed as reduction in cell viability measured after 20 hrs by MTT assay; format: cell-based
Method in brief: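 J774A.1 macrophages, 5x10^4/well, preincubated 24 h at 37 °C, 5% CO2. Compounds at several concentrations in triplicate for 20 h, untreated cells as control. MTT added for 4 h, then 10% SDS/0.01N HCl, absorbance read. CC50 by Probit concentration-response.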

[6] = system: Trypanosoma cruzi; test: Antitrypanosomal activity against Trypanosoma cruzi MHOM/MX/1994/INC5 epimastigotes assessed as growth inhibition measured after 24 hrs by MTT assay; format: functional, organism-based; settings: MHOM/MX/1994/INC5, 24 h
[7] = Selectivity index, ratio of CC50 for mouse J774.A1 cells to IC50 for antitrypanosomal activity against Trypanosoma cruzi MHOM/MX/1994/INC5 epimastigotes; format: toxicity; settings: read-out: Ratio CC50/IC50
Method in brief: (§2)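 SI = CC50 (J774A.1, 20 h MTT) divided by parasite IC50 (24 h MTT), both Probit-derived.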

[8] = system: Leishmania mexicana; test: Induction of morphological changes in Leishmania mexicana MNYC-BZ/62/M379 promastigotes assessed as cell death at 3 multiples of IC50 concentration and measured after 24 hrs by giemsa staining using light microscopic method; format: functional, organism-based
[9] = system: Leishmania mexicana; test: Induction of morphological changes in Leishmania mexicana MNYC-BZ/62/M379 promastigotes assessed as decrease in flagella length at 3 multiples of IC50 concentration and measured after 24 hrs by giemsa staining using light microscopic method; format: functional, organism-based
[10] = system: Trypanosoma cruzi; test: Induction of morphological changes in Trypanosoma cruzi MHOM/MX/1994/INC5 epimastigotes assessed as decrease in cell density measured after 24 hrs by giemsa staining using light microscopic method; format: functional, organism-based
Method in brief: (§3)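 Parasites exposed 24 h to a range of compound concentrations, Giemsa-stained, examined by light microscopy at 100x for morphology and cell density.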

[11] = system: Leishmania mexicana; test: Induction of morphological changes in Leishmania mexicana MNYC-BZ/62/M379 promastigotes assessed as rounded cells at 3 multiples of IC50 concentration and measured after 24 hrs by giemsa staining using light microscopic method; format: functional, organism-based
[12] = Selectivity index, ratio of CC50 for mouse J774.A1 cells to IC50 for antileishmanial activity against Leishmania mexicana MNYC-BZ/62/M379 promastigotes; format: toxicity; settings: read-out: Ratio CC50/IC50; method in brief: as §2
[13] = system: Leishmania mexicana; test: Induction of morphological changes in Leishmania mexicana MNYC-BZ/62/M379 promastigotes assessed as decrease in cell density at 1.25 to 20 ug/ml measured after 24 hrs by giemsa staining using light microscopic method; format: functional, organism-based; method in brief: as §3
[14] = system: Leishmania mexicana; test: Antileishmanial activity against Leishmania mexicana MNYC-BZ/62/M379 promastigotes assessed as growth inhibition measured after 24 hrs by MTT assay; format: functional, organism-based; settings: MNYC-BZ/62/M379, 24 h; method in brief: as §1
[15] = system: Leishmania mexicana; test: Antileishmanial activity against Leishmania mexicana MNYC-BZ/62/M379 promastigotes assessed as metabolic inhibition at 0.5 ug/ml after 24 hrs by MTT assay relative to control; format: functional; settings: MNYC-BZ/62/M379, 24 h

- IC50 [1]: 1.4 to 88.8 µM
- IC50 [2]: 1.4 to 88.8 µM
Compound: COc1ccc(/C=C/C(=O)c2ccc(OC/C=C(\C)CCC=C(C)C)cc2)cc1

Compound: COc1ccc(C(=O)/C=C/c2ccc(OC/C=C(\C)CCC=C(C)C)c(OC)c2)cc1OC
- inhibition at 10 µg/mL [3]: 22%
- inhibition at 10 µg/mL [4]: 13.5%

Compound: COc1cc(/C=C/C(=O)c2ccc(O)cc2)ccc1OC/C=C(\C)CCC=C(C)C
- inhibition at 10 µg/mL [3]: 20.4%
- inhibition at 10 µg/mL [4]: 17.6%

Compound: COc1ccc(/C=C/C(=O)c2ccc(OCC=C(C)C)c(OC)c2)cc1OC
- inhibition at 10 µg/mL [3]: 25.3%
- inhibition at 10 µg/mL [4]: 15.6%

Compound: COc1ccc(/C=C/C(=O)c2ccc(OCC=C(C)C)c(OC)c2)cc1
- inhibition at 10 µg/mL [3]: 7.9%
- inhibition at 10 µg/mL [4]: 1%

- IC50 [6]: 30.1 µM
Compound: COc1cc(/C=C/C(=O)c2ccc(OC/C=C(\C)CCC=C(C)C)c(OC)c2)ccc1OCC=C(C)C
- CC50 at 20 h [5]: 825 µM
- inhibition at 10 µg/mL [3]: 43.9%
- selectivity ratio [7]: 27.4
- inhibition at 10 µg/mL [4]: -8%

- IC50 [1]: 1.4 to 88.8 µM
- IC50 [2]: 1.4 to 88.8 µM
Compound: CC(C)=CCC/C(C)=C/COc1cccc(/C=C/C(=O)c2ccccc2)c1

Compound: COc1ccc(C(=O)/C=C/c2ccc(OCC=C(C)C)c(OC)c2)cc1
- inhibition at 10 µg/mL [3]: 2.6%
- inhibition at 10 µg/mL [4]: 25.5%

- IC50 [6]: 17.5 µM
Compound: COc1cc(/C=C/C(=O)c2cc(OC)c(OC)c(OC)c2)ccc1OCC=C(C)C
- Activity [8]: Active
- Activity [9]: Active
- CC50 at 20 h [5]: 1310 µM
- Activity [10]: Dose-dependent effect
- inhibition at 10 µg/mL [3]: 84%
- Activity [11]: Active
- selectivity ratio [12]: 80.9
- Activity [13]: Active
- selectivity ratio [7]: 75.1
- IC50 [14]: 16.2 µM
- inhibition at 10 µg/mL [4]: 71.3%

- IC50 [1]: 1.4 to 88.8 µM
- IC50 [2]: 1.4 to 88.8 µM
Compound: CC(C)=CCC/C(C)=C/CC/C(C)=C/COc1ccccc1/C=C/C(=O)c1ccccc1

- IC50 [6]: 42.3 µM
Compound: O=C(Cn1ccnc1[N+](=O)[O-])NCc1ccccc1 [BENZNIDAZOLE]
- CC50 at 20 h [5]: 352 µM
- inhibition at 10 µg/mL [3]: 77.4%

Compound: COc1ccc(/C=C/C(=O)c2ccc(OC/C=C(\C)CCC=C(C)C)c(OC)c2)cc1
- inhibition at 10 µg/mL [3]: -11.6%
- inhibition at 10 µg/mL [4]: 0%

- IC50 [1]: 1.4 to 88.8 µM
- IC50 [2]: 1.4 to 88.8 µM
Compound: CC(C)=CCC/C(C)=C/COc1ccccc1/C=C/C(=O)c1ccccc1

- IC50 [1]: 1.4 to 88.8 µM
- IC50 [2]: 1.4 to 88.8 µM
Compound: CC(C)=CCC/C(C)=C/CC/C(C)=C/COc1cccc(/C=C/C(=O)c2ccccc2)c1

Compound: COc1cc(C(=O)/C=C/c2ccc(OC/C=C(\C)CCC=C(C)C)c(OC)c2)ccc1OCC=C(C)C
- inhibition at 10 µg/mL [3]: 33.2%
- inhibition at 10 µg/mL [4]: -3.2%

Compound: COc1cc(/C=C/C(=O)c2cc(OC)c(OC)c(OC)c2)ccc1OC/C=C(\C)CCC=C(C)C
- inhibition at 10 µg/mL [3]: 31.6%
- inhibition at 10 µg/mL [4]: 11.3%

- IC50 [6]: 17.8 µM
Compound: COc1cc(C(=O)/C=C/c2cc(OC)c(OC)c(OC)c2)ccc1OCC=C(C)C
- CC50 at 20 h [5]: 25.6 µM
- inhibition at 10 µg/mL [3]: 80.3%
- selectivity ratio [12]: 1.24
- selectivity ratio [7]: 1.43
- IC50 [14]: 20.7 µM
- inhibition at 10 µg/mL [4]: 59.1%

Compound: COc1ccc(/C=C/C(=O)c2ccc(OC/C=C(\C)CCC=C(C)C)c(OC)c2)cc1OC
- inhibition at 10 µg/mL [3]: 28.3%
- inhibition at 10 µg/mL [4]: 27.3%

- IC50 [1]: 1.4 to 88.8 µM
- IC50 [2]: 1.4 to 88.8 µM
Compound: CC(C)=CCOc1ccccc1/C=C/C(=O)c1ccccc1

Compound: COc1cc(C(=O)/C=C/c2ccc(O)cc2)ccc1OCC=C(C)C
- inhibition at 10 µg/mL [3]: 16.3%
- inhibition at 10 µg/mL [4]: 4.6%

Compound: COc1cc(/C=C/C(=O)c2ccc(OCC=C(C)C)c(OC)c2)ccc1OCC=C(C)C
- inhibition at 10 µg/mL [3]: 20%
- inhibition at 10 µg/mL [4]: 3.9%

Compound: COc1ccc(C(=O)/C=C/c2ccc(OC/C=C(\C)CCC=C(C)C)c(OC)c2)cc1
- inhibition at 10 µg/mL [3]: 13.7%
- inhibition at 10 µg/mL [4]: 0.7%

Compound: COc1ccc(C(=O)/C=C/c2ccc(OCC=C(C)C)c(OC)c2)cc1OC
- CC50 at 20 h [5]: 1750 µM
- inhibition at 10 µg/mL [3]: 11.8%
- selectivity ratio [12]: 55.1
- IC50 [14]: 31.8 µM
- inhibition at 10 µg/mL [4]: 48.3%

- IC50 [6]: 8.7 µM
Compound: CC1CS(=O)(=O)CCN1/N=C/c1ccc([N+](=O)[O-])o1 (stereo not drawn) [NIFURTIMOX]
- CC50 at 20 h [5]: 201 µM
- selectivity ratio [7]: 23.1

Compound: C[C@@H]1[C@H](O)[C@@H](C)/C=C/C=C/C=C/C=C/C=C/C=C/C=C/[C@H](O[C@@H]2O[C@H](C)[C@@H](O)[C@H](N)[C@@H]2O)C[C@@H]2O[C@](O)(C[C@@H](O)C[C@@H](O)[C@H](O)CC[C@@H](O)C[C@@H](O)CC(=O)O[C@H]1C)C[C@H](O)[C@H]2C(=O)O [AMPHOTERICIN B]
- CC50 at 20 h [5]: 60.7 µM
- selectivity ratio [12]: 216
- IC50 [14]: 0.28 µM
- inhibition at 0.5 µg/mL [15]: 99%

Compound: COc1cc(C(=O)/C=C/c2cc(OC)c(OC)c(OC)c2)ccc1OC/C=C(\C)CCC=C(C)C
- inhibition at 10 µg/mL [3]: -0.8%
- inhibition at 10 µg/mL [4]: 2.1%

Compound: COc1cc(/C=C/C(=O)c2ccc(O)cc2)ccc1OCC=C(C)C
- inhibition at 10 µg/mL [3]: 23.8%
- inhibition at 10 µg/mL [4]: 17.7%

- IC50 [1]: 1.4 to 88.8 µM
- IC50 [2]: 1.4 to 88.8 µM
Compound: CC(C)=CCOc1cccc(/C=C/C(=O)c2ccccc2)c1

Compound: COc1cc(C(=O)/C=C/c2ccc(O)cc2)ccc1OC/C=C(\C)CCC=C(C)C
- inhibition at 10 µg/mL [3]: -5.5%
- inhibition at 10 µg/mL [4]: 4.9%

- IC50 [6]: 30.4 µM
Compound: COc1cc(/C=C/C(=O)c2ccc(OC/C=C(\C)CCC=C(C)C)c(OC)c2)ccc1OC/C=C(\C)CCC=C(C)C
- CC50 at 20 h [5]: 1020 µM
- inhibition at 10 µg/mL [3]: 45%
- selectivity ratio [7]: 33.5
- inhibition at 10 µg/mL [4]: 1%

Source: ChEMBL document CHEMBL4390645, “Novel prenyloxy chalcones as potential leishmanicidal and trypanocidal agents: Design, synthesis and evaluation” (Eur J Med Chem, 2019)
